Series [1] addresses CYP2E1 (Homo sapiens, UniProt P05181). The series is described as follows: CYP2E1 inhibition assay. The series is classed as biochemical. Particulars: for inhibition at saturating substrate concentration: in words; for Inhibition type: p-NP 5-100 μmol/L, inhibitor 5-200 μmol/L, goodness-of-fit; for inhibition at 1 h: CYP2E1 baculosomes, pH 7.4, probe para-nitrophenol (p-NP). The method, boiled down:
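p-NP hydroxylation by CYP2E1 baculosomes (2 pmol/μL) in 50 mmol/L potassium phosphate, pH 7.4. p-NP at 5–100 μmol/L (five levels) and inhibitor at 5–200 μmol/L (six levels). Pre-incubated 5 min at 37°C, then NADPH added (26 mmol/L) and run 1 h at 37°C. Stopped with TCA, neutralized with NaOH, absorbance read at 535 nm. Activity normalized to vehicle. IC50, Km/Vmax and Ki/inhibition type fitted by nonlinear regression; four replicates.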

In series [2] the test system is CYP2E1. The settings on record: acetone-induced rat microsome; ref Brady et al. 1991; cited from earlier work.
Series [3] in a line: Preliminary toxicity / cell death of DAS analogs. The series is classed as cell-based. Particulars: 200 μmol/L, 6 days of treatment, unpublished.
[4] abbreviates: 100 μmol/L p-NP, mean ± SE, four replicates.
Setting [5] is: competitive inhibition, mean ± SE, four replicates.
Where [6] appears, read: K i, noncompetitive inhibition, mean ± SE, four replicates.
[7] abbreviates: K i, uncompetitive inhibition, mean ± SE, four replicates.

Read-outs that look alike come from different tables or passages of the source.

The IC50 is the midpoint of a concentration-inhibition curve. Low values mean inhibition by little substance, high ones a need for much substance. As a reminder, the Ki is the equilibrium dissociation constant of an inhibitor or competing ligand from its target. In general, inhibition refers to the percentage by which the read-out fell short of the control. High values mean strong suppression, low ones little suppression.

Chain of CYP2E1 (Homo sapiens, UniProt P05181) (P05181 whole entry): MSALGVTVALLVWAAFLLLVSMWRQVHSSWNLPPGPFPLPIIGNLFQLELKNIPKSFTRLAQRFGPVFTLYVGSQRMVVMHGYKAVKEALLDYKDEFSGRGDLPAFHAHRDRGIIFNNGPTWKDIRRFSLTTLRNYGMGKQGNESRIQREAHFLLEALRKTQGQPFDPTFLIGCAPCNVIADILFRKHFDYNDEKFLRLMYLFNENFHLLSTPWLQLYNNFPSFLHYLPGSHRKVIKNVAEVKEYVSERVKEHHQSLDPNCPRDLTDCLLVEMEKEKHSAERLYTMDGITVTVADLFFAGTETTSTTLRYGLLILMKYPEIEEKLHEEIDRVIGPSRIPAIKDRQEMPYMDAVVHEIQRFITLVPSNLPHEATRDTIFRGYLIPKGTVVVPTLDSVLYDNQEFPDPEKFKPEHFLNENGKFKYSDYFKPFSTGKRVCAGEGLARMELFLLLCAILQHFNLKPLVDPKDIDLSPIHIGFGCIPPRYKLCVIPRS

As to `C=CCSC` [Allyl methyl sulfide (AMS), allyl methyl sulfide], on CYP2E1 [1], the “Maximal inhibition (%)” value stood at 100%, the “inhibition at saturating substrate concentration” value is recorded as “complete inhibition” and the Inhibition type result was “Competitive”. Further, the IC50 at CYP2E1 [1] (setting [4]) is 11.4 ± 1.1 µM. For the same compound, the midpoint of inhibition against CYP2E1 [1] (100 μmol/L p-NP, mean ± SE, four replicates, listed as AMS), the IC50, lay at 11.4 ± 1.1 µM. At CYP2E1 [1] (setting [5]), this compound displayed a Ki of 4.4 ± 0.9 µM.
On to `C=CCOCCN` [2‐(prop‐2‐en‐1‐yloxy) ethan‐1‐amine], for which, on CYP2E1 [1], 43.7 ± 1.4 µM corresponded to half-maximal inhibition (IC50) and the inhibition at 1 h worked out at 71%. The same compound gave a Ki on CYP2E1 [1] (setting [6]) of 34.1 ± 3.3 µM. In addition, on CYP2E1 [1] (setting [7]), the Ki turned out to be 19.3 ± 2.3 µM.
With `C=CCOCC(N)=O` [2‐prop‐2‐enoxyacetamide (PEXA), 2‐prop‐2‐enoxyacetamide], half-maximal inhibition on CYP2E1 [1] (IC50) required 91.4 ± 1.6 µM. The compound also displayed an inhibition at 1 h against CYP2E1 [1] of 20%. Further, the Ki worked out at 363 ± 64 µM on CYP2E1 [1] (setting [6]) and 246 ± 47 µM at CYP2E1 [1] (setting [7]).
For `C=CCSCC=C` [Diallyl sulfide (DAS), Diallyl sulfide, reference compound], at CYP2E1 [1], the concentration for half-maximal inhibition (IC50) was 17.3 ± 1.1 µM, the inhibition at 1 h was determined as 97% and the Inhibition type result is listed as “Competitive”. At CYP2E1 [1] (K i, competitive inhibition, mean ± SE, four replicates), this compound returned a Ki of 6.3 ± 1 µM. For the same compound, the Inhibition type result at CYP2E1 [1] (listed as DAS) is reported as “competitive inhibition kinetics”. Moreover, the Inhibition type result in the series on CYP2E1 [2] is on record as “competitive inhibition”.
For the compound `c1ccsc1` [Thiophene (TP), thiophene], on CYP2E1 [1], the “Maximal inhibition (%)” value is recorded as 98%, the “inhibition at saturating substrate concentration” value was “complete inhibition” and the Inhibition type result is listed as “Competitive”. The same compound registered an IC50 on CYP2E1 [1] (setting [4]) of 19.4 ± 1.1 µM. Besides, the Ki at CYP2E1 [1] (setting [5]) came to 7.7 ± 1.2 µM. Besides, the toxicity result in series [3] is on record as “did not show any significant toxicities”.
At CYP2E1 [1], `C=CCCCCN` [5‐hexen‐1‐amine (5, 1 HA), 5‐hexen‐1‐amine] showed an IC50 of 74.7 ± 1.2 µM and an inhibition at 1 h of 75%. The compound also had a Ki at CYP2E1 [1] (setting [6]) of around 10.5 µM. Also, the Ki on CYP2E1 [1] (setting [7]) is around 7.3 µM.

The values above are taken from article PMC5625166 (Pharmacology Research & Perspectives, 2017).
